Rows were chosen to be rich in hits. Some 4.9% of all compounds tested hit in one or more screens of this group.
STAT3 blocker: reduces IL-6 driven STAT3 reporter signal; inhibition, % at 5.5 µM; U3A cells, IL-6 STAT3-luciferase reporter, luminescence; host cell line lacks STAT1; 190,000 compounds, 0.89% hits;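 active = inhibition above the mean inhibition across all screened compounds plus 3 SD, cut at about 44% in these data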;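 also: 0% = DMSO only wells and 100% = 100 µM nifuroxazide control wells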
STAT1 inh: reduces IFN-gamma driven STAT1 reporter signal. NIH 3T3 STAT1-luciferase reporter, luminescence. inhibition, % at 5.5 µM. 200,000 compounds, 0.35% hits;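 active = inhibition above a set limit, the mean inhibition across all tested compounds plus 3 SD, cut at about 34% in these data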;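 also: 0% = IFN-gamma with DMSO and 100% = IFN-gamma with 300 µM nifuroxazide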
NF-kB neuron act: NF-kB expression increase, human neuronal cells; NF-kB reporter expression; stronger effect = higher value; fold change at 12.5 µM; 190,000 compounds, 1.6% hits; in the data active = fold change above about 3.3
STAT3 act: activators of IL-6 induced STAT3 signaling; U3A cells, IL-6 STAT3-luciferase reporter, luminescence; 100% = signal with IL-6 EC80 alone; AID 871; activation (% of control), % at 5.6 µM; 190,000 compounds, 0.91% hits;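 active = activation above the screen-wide mean of compound activation plus 3 SD, cut at about 130% in these data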;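 also: 0% = background luminescence of wells with medium and substrate only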
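Material: STAT3-luciferase reporter U3A cells; Probe or stimulus: IL-6 (33 ng/mL); Incubation: compound pre-incubation 1 h before IL-6, then 6 h stimulation at 37 °C; Technique: luminescence from STAT3-driven luciferase reporter; Evaluation: % activation versus median of IL-6-stimulated wells; Controls: IL-6-only high control.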
APP 5'UTR act: APP 5'UTR luciferase reporter activation; SH-SY5Y APP 5'UTR luciferase reporter, luminescence; zero percent = DMSO vehicle wells; activation, % at 2 µM; 190,000 compounds, 1% hits; AID 1276;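 active = activation above a set limit, based on mean plus 3 SD of controls, cut at about 140% in these data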
STAT1 activator: activators of IFN-gamma induced STAT1 signaling. 200,000 compounds, 2.6% hits. NIH 3T3 STAT1-luciferase reporter, luminescence; 100% = IFN-gamma alone, no compound. activation (% of control), % at 5.5 µM;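 active = activation above the screen-wide mean activation plus 3 SD, cut at about 130% in these data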;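 also: raw ratio to IFN-gamma control signal so 100% means no change and 0% no light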
Numbers without * were called inactive.

SMILES	STAT3 blocker	STAT1 inh	NF-kB neuron act	STAT3 act	APP 5'UTR act	STAT1 activator
CCOC(=O)c1ccc(NCc2nc3ccccc3n2C)cc1	8	-42	2.9	97	85	139*
CCOC(=O)c1sc(N/N=C/c2cccc(C)c2)nc1C	16	-37	1.6	93	15	130*
C/C(=N\Nc1ccc(F)cc1F)c1cccs1	22	-33	1.4	86	12	129*
O=C(Oc1ccc2ccccc2c1Br)N1CCCCCC1	1	-38	2.4	100	172*	135*
Cc1ccc2[nH]c(-c3ccccc3)cc(=O)c2c1	15	-29	6*	88	-91	126
CC1CCN(C(=O)CCc2nnc(-c3ccccc3)o2)CC1	-7	-40	2.5	111	42	135*
Brc1ccc(-c2csc(N3CCc4ccccc4C3)n2)cc1	-4	-1	1.1	108	4	101
O=C1CCC2S/C(=C/Nc3ccc(C(F)(F)F)cc3)C(=O)N12 (configuration not stated)	78*	66*	0.28	35	-72	38
COCC(=O)n1nc(-c2ccccc2)nc1NCc1ccccc1	-5	-40	1.1	104	47	137*
CN=c1scc(C)n1/N=C/c1cc(Br)c(O)c(Br)c1	18	-12	5.5*	91	-4	110
CCN(CC)c1ccc(C=NCCc2ccc(S(N)(=O)=O)cc2)cc1	2	-1	0.97	105	11	101
Cc1ccc(OCC(=O)N/N=C\c2cn(C)c3ccccc23)c([N+](=O)[O-])c1	6	2	1	99	14	99
COC(=O)COc1ccc(C)cc1-n1nc2ccccc2n1	-5	5	1.1	107	-1	93
Cc1cnc(NC(=O)c2cc3c(C)nn(-c4ccccc4)c3s2)s1	-2	-6	0.9	105	-8	105
Cc1cccc(C(=O)Nc2sc(C)c(-c3ccccc3)c2C#N)c1	11	-36	3.5*	94	27	133*
COc1ccc(OCC(=O)N2CCc3c([nH]c4ccccc34)C2c2ccccn2)cc1 (configuration not stated)	16	3	0.87	90	20	95
S=C(NCCc1ccccc1)Nc1ccccn1	-7	-37	1.6	110	26	133*
O=C(CCCN1C(=O)/C(=C/c2cccc(Br)c2)SC1=S)Nc1cccnc1	8	7	3.4*	98	-3	92
CC(=O)c1sc2nc(-c3cccs3)ccc2c1N	-5	-21	2	108	74	120
CC(C)CC(NS(=O)(=O)c1cc(C(=O)O)ccc1Cl)C(=O)O (configuration not stated)	9	5	1.1	95	5	93
C[n+]1c(/C=C/c2ccc3c(c2)OCO3)ccc2ccccc21	14	-18	0.58	94	185*	115
Cc1cc(C(=O)C[N+]2(C)CCOCC2)c(C)n1-c1ccc(Br)cc1	12	-1	1.3	97	-1	101
CN(C)S(=O)(=O)Oc1ccc(C(=O)Nc2cccc(C(F)(F)F)c2)cc1	23	13	0.91	86	26	87
CCCOc1ccc2cc(-c3ccccn3)c(=O)oc2c1	98*	39*	1.2	21	123	65
COc1cccc(-c2cc(C(=O)NC3CCCC3)no2)c1	15	-50	4.9*	89	18	144*
SMILES	STAT3 blocker	STAT1 inh	NF-kB neuron act	STAT3 act	APP 5'UTR act	STAT1 activator
CCOC(=O)c1c(C)[nH]c(N=Nc2ccccc2C)c1C	0	-25	1.9	104	32	123
O=C(Nc1cnc2ccccc2c1)N1CCCCC1	2	-36	2.2	104	86	135*
COc1ccccc1N1CCN(C(=O)c2ccc(CN3CCOCC3)cc2)CC1	0	-3	1.2	106	-5	102
Cc1ccc(C)c(SCC(=O)Nc2cc(C)nn2-c2ccc(F)cc2)c1	0	6	1	100	18	95
Cc1ccc(-c2ccnc(-c3ccc(O)cc3)n2)cc1	16	-46	1.5	89	44	142*
CCC(CC)NC(=O)c1cc([N+](=O)[O-])ccc1N1CCOCC1	1	-2	0.97	98	1	102
Cc1ccc2nc3sc(C(=O)Nc4c(C)[nH]c(=O)[nH]c4=O)c(N)c3cc2c1	5	7	0.73	95	16	94
COc1ccc(-c2cn3c(C)c(C(=O)NCCN4CCOCC4)sc3n2)cc1	-34	-1	1	132	9	101
